Screens deposited in PubChem by several laboratories.
Apaf-1 inh – inhibitors of human Apaf-1 apoptosome | hit rate 0.71% among 330,000 | AID 489030 | reconstituted apoptosome caspase-3 activity, DEVD-Rh110 fluorescence | O14727 | inhibition, % at 20 µM; active = inhibition of at least 40% at 20 µM;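 note: plate controls were DMSO wells for no effect and DEVD-CHO caspase inhibitor wells for full effect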
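Material: reconstituted apoptosome with Apaf-1, cytochrome c, caspase-9, procaspase-3, dATP / Buffer or medium: pH 7.5 Hepes buffer with CHAPS, BSA, DTT / Also added: cytochrome c with DEVD-Rh110 / Schedule: compound with Apaf-1, dATP, procaspase-3 30 min, then 50 min reaction, room temperature / Technique: rhodamine 110 fluorescence at Ex 480/Em 540 nm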
DTT redox prof – compounds producing H2O2 with reducing agent – biochemical, NIH compound library profiling, artefact control for MLSCN library redox annotation, primary screen. DTT-dependent redox cycling H2O2, phenol red/HRP absorbance; 100% = 100 µM peroxide control, 0% = buffer. activation, % at 10 µM. hit rate 0.03% among 200,000;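 active = activation of at least 50% relative to the plate's high and low controls in the primary single-dose screen; inactive = activation below 50%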;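 note: compound incubated with DTT at 0.8 mM final as the reducing agent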
HKDC1 inhibitor – HKDC1 (human) hexokinase inhibition; hit rate 0.16% among 340,000; recombinant HKDC1, G6PDH/diaphorase resazurin coupled fluorescence; inhibition, % at 20 µM; AID 493160; Q2TB90;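 active = inhibition above about 35% when tested at 20 µM, limit read from the data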;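 note: plate controls were DMSO wells with enzyme for no effect and DMSO wells lacking enzyme for full effect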
Target sequence (Q2TB90 whole entry, looked up): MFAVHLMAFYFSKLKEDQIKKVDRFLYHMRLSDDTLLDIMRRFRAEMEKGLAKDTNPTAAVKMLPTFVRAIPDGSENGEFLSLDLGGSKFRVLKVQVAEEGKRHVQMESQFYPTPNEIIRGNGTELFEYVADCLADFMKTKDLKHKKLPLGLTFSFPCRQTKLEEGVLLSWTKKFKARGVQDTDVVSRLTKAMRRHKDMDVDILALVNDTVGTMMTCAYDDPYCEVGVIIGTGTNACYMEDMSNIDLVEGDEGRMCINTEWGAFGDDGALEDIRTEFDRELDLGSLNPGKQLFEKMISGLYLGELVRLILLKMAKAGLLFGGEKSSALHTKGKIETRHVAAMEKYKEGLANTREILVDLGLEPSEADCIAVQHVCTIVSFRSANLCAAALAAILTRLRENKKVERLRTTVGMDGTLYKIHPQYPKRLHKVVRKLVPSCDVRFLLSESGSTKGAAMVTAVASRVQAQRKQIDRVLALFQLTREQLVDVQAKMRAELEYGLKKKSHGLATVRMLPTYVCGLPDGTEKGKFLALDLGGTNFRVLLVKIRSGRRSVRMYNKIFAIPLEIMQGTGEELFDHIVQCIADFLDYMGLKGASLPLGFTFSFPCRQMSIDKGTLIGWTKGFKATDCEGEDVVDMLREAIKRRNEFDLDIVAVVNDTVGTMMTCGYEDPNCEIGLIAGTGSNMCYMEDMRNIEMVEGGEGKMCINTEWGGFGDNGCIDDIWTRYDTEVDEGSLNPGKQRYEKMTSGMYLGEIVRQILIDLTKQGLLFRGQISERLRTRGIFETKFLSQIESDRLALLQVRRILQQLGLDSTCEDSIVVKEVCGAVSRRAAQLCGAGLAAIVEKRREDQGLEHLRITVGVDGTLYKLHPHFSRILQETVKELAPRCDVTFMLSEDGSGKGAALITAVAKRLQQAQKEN
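Material: recombinant HKDC1 hexokinase; Amount: HKDC1 at 5 µg/mL; Medium: Tris pH 8.0 buffer with MgCl2, Tween-20, BSA, BME; Schedule: 90 min reaction incubation at room temperature, dark; Technique: coupled resazurin fluorescence, excitation 525 nm, emission 613 nm.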
UBC9 SUMO inh – SUMOylation inhibition; inhibition, % at 35 µM; hit rate 0.36% among 290,000; AID 2006; HTRF SUMOylation assay, SAE1/SAE2 + UBC9, in vitro; in the data active = inhibition above about 50%, passing the limit was not always enough
GSTO1 inh – blocks human GSTO1 in RBBP9 counter-screen | recombinant GSTO1, activity-based probe fluorescence polarization | inhibition, % at 5.96 µM | P78417 | AID 1974 | hit rate 1.1% among 300,000;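 active = inhibition above the campaign mean inhibition plus 3 SD, cut at about 35% in these data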;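 note: 0% = GSTO1-1 with DMSO and 100% = wells lacking GSTO1-1 enzyme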
Active calls of the source: *; ? = inconclusive; . = not tested or not shown. A selection: hits, their analogues and other compounds. The true share with any hit is near 1.4%.

SMILES	Apaf-1 inh	DTT redox prof	HKDC1 inhibitor	UBC9 SUMO inh	GSTO1 inh
C=CCn1c(O)c(C(CC)=Nc2ccc3c(c2)CCC3)c(=O)[nH]c1=O	8	.	0	9	4
CN[C@H]1C[C@H]2O[C@@](C)([C@H]1OC)n1c3ccccc3c3c4c(c5c6ccccc6n2c5c31)C(=O)NC4	51*	1	.	10	-7
O=C1NC(=O)N(Cc2ccco2)C(=O)/C1=C/c1cccn1CCOc1ccccc1Cl	5	0	21	66*	11
CCCCCc1nc2ccccc2c(=O)n1-c1ccccc1[N+](=O)[O-]	-6	0	-7	14	0
CCCCn1c(NC(=O)c2ccc(Br)o2)c(C(=O)OCC)c2nc3ccccc3nc21	79*	8	14	100*	90*
COc1cc(/C=C/c2nc3ccccc3c(=O)n2-c2cccc(O)c2)ccc1O	-13	.	1	51*	-3
CCN(CC)S(=O)(=O)c1ccc(C(=O)NC2CN3CCC2CC3)cc1 (configuration not stated)	4	.	0	0	-4
COc1ccc2c(c1)NP(=S)(Oc1ccccc1)N2 (configuration not stated)	50*	.	12	53*	9
CC(C)c1ccc(-n2c(O)c(/C=N/NC(=O)c3ccccc3O)c(=O)[nH]c2=S)cc1	-4	.	-5	66*	3
CC1CC(C)OP(=O)(OCCC#N)O1 (configuration not stated)	.	.	-3	.	.
CN1CCc2nc3sc(C#N)c(N)c3c(-c3cccs3)c2C1	12	0	11	75	6
CCOc1ccc(N2C(=O)/C(=C/c3ccco3)C(=O)NC2=S)cc1	2	.	81*	4	-23
COc1cccc(C2(O)CCN(CC(=O)Nc3nc(C)cs3)CC2)c1	-9	0	-9	12	15
O=C(/C=C/c1ccc(F)cc1)NC(=S)N1C[C@H]2C[C@H](C1)c1cccc(=O)n1C2	-2	.	-5	4	-6
CCOc1cc(-c2nc3c(C)cccn3c2NCC2CCCO2)ccc1O (configuration not stated)	-2	3	-8	52*	3
O=C1NC(=O)N(c2ccccc2)C(=O)/C1=C\c1ccc([N+](=O)[O-])s1	19	.	2	55*	35
CN1CCc2nc(N)c(C#N)c(-c3ccccc3)c2C1	6	0	-13	8	36*
COC(=O)C1=C(c2cccc(OC)c2OC)C[C@@H]2CC[C@H]1N2C(=O)NCCS(C)=O (some centres not stated)	2	.	2	.	15
Cc1ccc2c(c1)NP(=S)(Oc1ccccc1)N2 (configuration not stated)	.	.	0	.	.
CN1CCN(c2ccc3nccnc3c2)CC1	2	0	0	58*	11
C[C@]12CCC3C(CC[C@H]4C[C@@H](O)CC[C@]34C)C1C/C(=N/O)[C@@H]2O (some centres not stated)	-11	.	2	.	.
C=C1[C@H]2CC[C@H]3[C@]4(C)C[C@H](O[C@@H]5OC(CO)[C@@H](OSOOO)[C@H](OS(=O)(=O)O)[C@H]5OC(=O)CC(C)C)C[C@@H](C(=O)O)[C@H]4CC[C@]3(C2)[C@H]1O (some centres not stated)	-2	.	-3	.	.
O=c1[nH]c(=S)n(-c2ccccc2F)c(O)c1C=Nc1ccc(N2CCOCC2)cc1	2	0	13	26	43*
Cc1cc2c(C(C)C)c(O)c(O)c(C=O)c2c(O)c1-c1c(C)cc2c(C(C)C)c(O)c(O)c(C=O)c2c1O	.	0	.	95*	.
Nc1ccc2ccc3cccc[n+]3c2c1	1	.	9	?	33
Cc1ccc(CN2C(=O)NC(=O)C3(Cc4c(nc5ccccn5c4=O)N4CCCCCC43)C2=O)cc1 (configuration not stated)	34	2	12	18	36*
O=C1NC(=O)N(CCC2=CCCCC2)C(=O)/C1=C/c1ccc(O)cc1	0	0	4	-1	35*
CC1=NN(c2ccccc2)C(=O)C1/C=C1\C(=O)NC(=O)N(c2cc(C)cc(C)c2)C1=O (configuration not stated)	9	0	-2	-10	36*
Cc1cc(C=C2C(=O)NC(=O)NC2=O)c(C)n1-c1ccc2c(c1)OCO2	8	0	12	34	13
Cc1cc(C=C2C(=O)NC(=S)NC2=O)c(C)n1-c1ccc2c(c1)OCO2	7	1	13	79*	20
